The nature of this series: Toxicity liver stage against HepG2, at 10uM. The format is cell-based. As to conditions: human, HepG2-A16-CD81EGFP cells; read-out: INHIBITION
Details: test concentration 10 uM, cell line HepG2-A16-CD81EGFP. The method in brief:
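Uninfected HepG2-A16-CD81EGFP cells, 3 × 10^3 per well, 1536-well, plated on prespotted compound at 10 μM final, parasite-free screening media added to match infected plates; puromycin 10 μM positive, DMSO 0.5% negative; run in parallel with 48 h PbLuc assay at 37 °C, 5% CO2; viability by CellTiter-Glo luminescence, normalized to controls.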
With `O=C(NC[C@H]1OC[C@@H](NC2CCC(F)(F)CC2)[C@@H]1O)C1CCCC1`, the cytotoxicity at 10 µM is -77.9%.
In the case of `Cn1ccnc1CN1C(=O)CO[C@H]2CN(Cc3ccccc3O)C[C@H]21` it was 4.22%; in that of `CC(C)(C)C(=O)N1CC(=O)N(Cc2ccco2)CC(O)C1` (stereo unspecified), 4.79%; in that of `O=C(CCc1ccc(-n2cnnn2)cc1)Nc1nncs1`, -1.14%.
In the case of `O=C(CCCn1cnc2ccccc2c1=O)Nc1nc[nH]n1` it was -4.84%; in that of `Cn1cccc1C(O)CNC(=O)COc1ccccc1F` (stereo unspecified), -2.54%; in that of `CCOc1ccc(NC(=O)NCC(C)(O)c2cccs2)cc1` (stereo unspecified), -0.579%.
For `Cn1nc(CN2CCCC2)c2c1CN(C(=O)c1ccncc1F)CC2` the value was -154%; for `COc1cccc(CC(=O)N2Cc3nccn3CC(CN(C)C)C2)c1` (stereo unspecified), -135%; for `O=C(c1cnccn1)N1CCC2(CCCN(Cc3ccoc3)C2)C1` (stereo unspecified), -139%.
With `CC(=O)Nc1ncc(S(=O)(=O)Nc2ccccc2)s1`, the cytotoxicity at 10 µM was determined as 6.72%.
In the case of `CCC(C)c1noc(C2CCN(C(=O)Cn3nc(C)cc3C)CC2)n1` (stereo unspecified) it was 6.58%.
In the case of `CS(=O)(=O)N1CCC(C(=O)NCCCn2cc(Cl)cn2)CC1` it was -8.97%; in that of `O=C(c1ccc2c(c1)CCC2)N1CCn2ncnc2C1`, -5.26%.
For `COc1ccc(S(=O)(=O)N2CCC[C@@H]3CN(C(=O)C4CC4)C[C@@H]32)cc1F` the value was 3.75%.
As to `O=C(NCC1(O)COCCN(Cc2cccc(O)c2)C1)c1ccccn1` (stereo unspecified), the cytotoxicity at 10 µM was -4.29%.
In the case of `CCCC(=O)N(C)Cc1cccc(OC(C)C)c1` it was -4.24%.
For `Cc1cnn(Cc2cccc(OCC(N)=O)c2)c1` the value was -2.84%.
For `Cc1ncc(CNC(=O)N(C)Cc2ccc([S+](C)[O-])cc2)s1` (stereo unspecified) the value was 9.35%.
Turning to `CCCN(CC1COc2ccccc2O1)C(=O)CCN1C(=O)CCC1=O` (stereo unspecified), the cytotoxicity at 10 µM was -37%.
In the case of `N#Cc1ccc(CN2CCOCC2)cc1` it was -9.32%; in that of `CN(CC(O)C(F)(F)F)C(=O)Nc1cccc(C(F)F)c1` (stereo unspecified), 5.46%; in that of `CN(C)c1cccc(C(=O)Nc2ccn(CCc3ccncc3)n2)c1`, 0.209%.
In the case of `O=C(C1CC1)N1CCC(c2nc(-c3ccccc3)n[nH]2)CC1` it was -4.15%.
For `COc1cccc(CCCN2CCC(N(C)S(C)(=O)=O)CC2)c1` the value was -3.88%.
Turning to `Cc1ccc(C(=O)NCCNS(C)(=O)=O)c(=O)[nH]1`, the cytotoxicity at 10 µM was -5.3%.
For `CC(=O)c1cccc(NC(=O)CN2CCCCC2C(=O)N2CCCC2)c1` (stereo unspecified) the value was -8.82%.
Turning to `CSC(C)(C)CNC(=O)NC1CCN(CC=C(C)C)CC1`, the cytotoxicity at 10 µM is -6.45%.
In the case of `O=C(CCN1CCCC1c1cccc2c1OCCO2)N1CCCCC1` (stereo unspecified) it was 2.43%.
For `CCC(=O)NC1CCN(c2cccc(OC(F)(F)F)c2)C1=O` (stereo unspecified) the value was -11.5%; for `Cc1nn(C)c(C)c1OCC(=O)NCC(O)c1ccco1` (stereo unspecified), -4.71%.
In the case of `CCC(CNC(=O)c1ccccn1)N1CCc2ccccc2C1` (stereo unspecified) it was 1.02%.
With `CCNC(=O)N1CCC(n2ccc(C(F)(F)F)n2)CC1`, the cytotoxicity at 10 µM came to 10.5%.
For `CCc1cc(NC(=O)C(c2cccc(F)c2)N2CCOCC2)[nH]n1` (stereo unspecified) the value was -10.3%; for `CC(C(=O)NCc1cn2cc(Br)ccc2n1)S(C)(=O)=O` (stereo unspecified), -16.4%; for `CC(NC(=O)c1csnn1)c1ccc(OCC2CC2)c(F)c1` (stereo unspecified), -1%.
In the case of `O=C(NCCCOCC1CCCO1)c1cccnc1N1CCOCC1` (stereo unspecified) it was 3.68%; in that of `CC(C)(C)CC(=O)NCCCn1cncn1`, -4.34%.
Take `O=C(CCCC1CCCC1)NS(=O)(=O)CC1CC1`: the cytotoxicity at 10 µM is -5.62%.
On to `O=c1c2cccnc2cnn1CC(O)c1cccc(C(F)(F)F)c1` (stereo unspecified), for which the cytotoxicity at 10 µM is -3.67%.
In the case of `Cc1nn(CC(=O)Nc2cccc(F)c2)c(N)c1C#N` it was 17.9%; in that of `Cc1nc(CNC(=O)Nc2ccc3c(ccn3CCN(C)C)c2)no1`, -21.8%.
In the case of `O=C(CN1CCCc2c(F)cc(Br)cc21)N1CCCC1` it was -1.26%; in that of `CN(Cc1ccc([S+](C)[O-])cc1)c1ccccn1` (stereo unspecified), -7%.
Consider `CC(C)c1ncc(Cl)c(C(=O)N2CCN(C3CC3)CC2)n1`, for which the cytotoxicity at 10 µM came to 3.78%.
For `CCc1nc(C(=O)N2CCN(C)c3ccccc32)c[nH]1` the value was 1.16%; for `Cc1cc2ccccc2n1CC(=O)Nc1ccnn1CC1CCOC1` (stereo unspecified), 7.77%; for `O=C1C(N2CCN(c3ccc(O)cc3)CC2)CCN1C1CCOCC1` (stereo unspecified), 12.6%.
Regarding `Cc1n[nH]cc1CNC1(c2ccc(F)cc2)CCCC1`, the cytotoxicity at 10 µM is 9.56%.
As to `O=C(c1ccsc1)N1CCN(CC(O)c2cccc(F)c2)CC1` (stereo unspecified), the cytotoxicity at 10 µM was -46.7%.
In the case of `COCCNC(=O)C[C@@H]1COC[C@H]2CN(Cc3cccnc3)C[C@@H]12` it was 2.13%.
Consider `CNC(=O)NCC1CCC2(CCN(C(=O)c3ccccc3)CC2)CO1` (stereo unspecified), for which the cytotoxicity at 10 µM was -97.2%.
With `O=C([C@@H]1CCCO1)N1CCN(Cc2ccncc2)c2ncccc2C1`, the cytotoxicity at 10 µM was -95.7%.
In the case of `Cc1nc(-c2nc(C(=O)N(C)C)c3ccccn23)cn1C(C)C` it was -121%.
For `Cn1ncc2c1C(COCC1CC1)CN(CC1CC1)C2` (stereo unspecified) the value was -78.5%; for `O=C(c1cccs1)N1CC[C@@H]2[C@H]1CCC(=O)N2c1ccccc1`, -97.5%.
In the case of `CN(C)CCN1CC[C@@H]2[C@@H]1CCN2C(=O)c1cccc(Cl)c1` it was -84%.
On to `Cn1ccnc1CN1CC[C@@H]2[C@@H](CCC(=O)N2CCc2c[nH]cn2)C1`, for which the cytotoxicity at 10 µM was -5.68%.
In the case of `NCC1CN(C(=O)c2cccc(-n3cccn3)c2)CCO1` (stereo unspecified) it was -1.56%; in that of `CC(=O)c1cn(CC(=O)N2CCC(O)(CO)CC2)c2ccccc12`, 1.13%; in that of `Cc1nc2c(C)cccc2cc1C(=O)N1CCC2(CC1)NCCNC2=O`, -0.0638%.
In the case of `Cn1c(Cn2ncc(N3CCCCC3)cc2=O)nc2ccccc21` it was 6.01%; in that of `CCSCCNC(=O)c1cnc(-c2ccccc2)nc1O`, -1.54%; in that of `O[C@@]1(Cn2cnc(Cl)c2Cl)CCCN2CCCC[C@@H]21`, -1.88%.
As to `CC(C)c1cc(N2CCC3(CC2)CN(C)CCN3C)ncn1`, the cytotoxicity at 10 µM was -16.2%.
In the case of `CCN(CC)C(=O)N1CCN(Cc2cnc(C)nc2)[C@H]2CS(=O)(=O)C[C@H]21` it was -8.84%; in that of `CCC(C)Oc1ccc(CNCCNC(C)=O)cc1OC` (stereo unspecified), -8.09%; in that of `CCn1c(C)nnc1SCCNC(=O)c1cccc2ccnn12`, -54.6%.
For `CCCc1nc(N2CCCC(CCOC)C2)c2cnn(C)c2n1` (stereo unspecified) the value was 12.1%; for `CNc1cc(C)nc(N2CCN(Cc3ccccc3)CC(O)C2)n1` (stereo unspecified), -4.21%.
For `COc1cccc2c1OCC(C(=O)NCCc1nc3c(s1)CCC3)C2` (stereo unspecified) the value was -39.6%; for `Cc1ccccc1CN(CCN(C)C)Cc1ccc(S(C)(=O)=O)cc1`, 6.3%.
With `CC(C)c1ccc(N2CCc3onc(-c4ccc(F)c(F)c4)c3C2)nn1`, the cytotoxicity at 10 µM is 0.324%.
In the case of `Cc1nc(CNc2nc3c(s2)c(C)nn3C)cs1` it was -109%; in that of `CCN(Cc1ccncc1)c1nc(C)nc2oc(C)nc12`, -50.6%; in that of `N[C@H]1CN(C(=O)c2cnc3cc(Cl)ccc3c2O)C[C@@H]1C1CC1`, -44.1%.
With `CCCn1ccnc1CN1CCC(O)(CN2CCCCC2)C1` (stereo unspecified), the cytotoxicity at 10 µM was -6.12%.
As to `CCOc1ccc(C(=O)CCC(=O)N(C)Cc2cnccn2)cc1C`, the cytotoxicity at 10 µM was determined as 1.39%.
Regarding `Cc1ncsc1CCCn1ccnc1-c1cc2n(n1)CCCNC2`, the cytotoxicity at 10 µM amounted to 3.28%.
In the case of `Cc1cc(C)n(C2CN(c3ncnc4c3CCNCC4)C2)n1`, the cytotoxicity at 10 µM turned out to be 7.99%.
Turning to `Cc1[nH]c2ccc(CNC(=O)c3ccc(CN4CCCC4)o3)cc2c1C`, the cytotoxicity at 10 µM is -2.5%.
For `O=C1N(CCCc2ccccc2)CCCC1(O)CNCc1ccccc1` (stereo unspecified) the value was 10.4%; for `Cc1cc(C2CCCN(C(=O)c3cnn(C)c3)C2)ccn1` (stereo unspecified), -2.83%; for `Cc1cc(C2CCCN(C(=O)c3cnccn3)C2)ccn1` (stereo unspecified), 0.204%.
Turning to `CCCc1cc(C(=O)N2CCOC(c3nc(-c4cccs4)no3)C2)no1` (stereo unspecified), the cytotoxicity at 10 µM amounted to 8.37%.
In the case of `COCC(c1cccc(C(F)(F)F)c1)N(C)C(=O)c1ccoc1` (stereo unspecified) it was -3.84%; in that of `COc1ccc(Br)c(C(=O)NCCNc2ccc(C(F)(F)F)cn2)c1`, 12.7%; in that of `Cc1oncc1C(=O)N[C@@H]1CN(C2CCC2)C[C@@H]2CCCO[C@@H]21`, -109%.
In the case of `Cc1nc(CN2CCO[C@H]3[C@@H](OCc4ccccn4)CC[C@@H]32)cs1` it was 0.179%; in that of `COC1CCC[C@@H]2CN(Cc3csc(C)n3)C[C@H]12` (stereo partly specified), -110%.
For `CCc1nnc(CN2CCC(C3CCCCCN3C(C)=O)CC2)o1` (stereo unspecified), the cytotoxicity at 10 µM is -43%.
In the case of `Cc1noc(C)c1CNCC1Cn2nncc2CO1` (stereo unspecified) it was -101%; in that of `O=C(COC1CCCC1)N1C[C@@H]2COC[C@]2(COc2cccnc2)C1`, -99.4%.
With `Cc1nc(CN2C[C@@H]3CN(C(=O)c4ccco4)C[C@@H]3C2=O)cs1`, the cytotoxicity at 10 µM was -77.7%.
For `COCC(=O)N1CCc2ccccc2C12CCNCC2` the value was -0.602%.
Turning to `Cc1nc(COCC2CN(C(N)=O)Cc3nccn3C2)cs1` (stereo unspecified), the cytotoxicity at 10 µM came to 5.3%.

Source of the values: ChEMBL document CHEMBL4513216, “Probing the Open Global Health Chemical Diversity Library for Multistage-Active Starting Points for Next-Generation Antimalarials” (ACS Infect Dis, 2020).
